Source: PubChem (The Scripps Research Institute Molecular Screening Center)
Only some compounds are listed: those with a hit (about 4% of all), similar ones and a draw of the others.
OX1R antag-1 = human HCRTR1 antagonism. O43613. CHO/OX1R cells, Fluo-8 calcium fluorescence, orexin A. inhibition, % at 5 µM. 330,000 tested, 0.43% active. AID 434989;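 active = inhibition above its plate's threshold, mean inhibition of all tested compounds on the plate plus 3 SD, cut at about 37% in these data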;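 note: 0% = orexin A challenge wells and 100% = SB-334867-A antagonist wells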
Target sequence (O43613 whole entry, looked up): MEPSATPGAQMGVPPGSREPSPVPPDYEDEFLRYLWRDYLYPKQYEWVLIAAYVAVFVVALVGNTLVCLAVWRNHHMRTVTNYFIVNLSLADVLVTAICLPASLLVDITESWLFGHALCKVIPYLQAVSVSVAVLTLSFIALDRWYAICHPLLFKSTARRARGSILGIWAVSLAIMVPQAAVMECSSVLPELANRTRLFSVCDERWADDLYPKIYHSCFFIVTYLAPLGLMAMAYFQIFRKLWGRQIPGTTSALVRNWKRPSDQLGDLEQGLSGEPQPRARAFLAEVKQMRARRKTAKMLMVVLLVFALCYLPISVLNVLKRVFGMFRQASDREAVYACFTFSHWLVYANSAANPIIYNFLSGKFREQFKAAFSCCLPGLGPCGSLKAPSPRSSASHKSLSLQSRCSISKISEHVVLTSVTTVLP
TAAR1 agonist = agonists of human TAAR1 | Q96RJ0 | 360,000 tested, 0.99% active | activation, % at 3 µM | AID 624467 | CHO RD-HGA16 TAAR1, Fluo-8 calcium fluorescence; vehicle wells 0%, saturating PEA agonist 100%;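 active = activation above the mean activation of all test compounds in the run plus 3 SD, cut at about 38% in these data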
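Test system: RD-HGA16 (CHO) cells co-expressing Gα16 and hTAAR1; dosing: one-point dosing at 3 µM (nominal); timing: 17-24 h seeding, 75 min 37 °C dye, 30 min RT; signal: kinetic Fluo-8 calcium fluorescence; read-out basis: % activation relative to PEA EC100 response; controls: DMSO and PEA EC100; replicates: n 1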
OX1R antag-2 = blocks the human orexin 1 receptor; inhibition, % at 6.6 µM; AID 485270; OX1R-expressing cells, FRET antagonist read-out; 330,000 tested, 1.8% active; in the data active = inhibition mostly above about 38%, no sharp cut-off; inactive = mostly below about 40%;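 note: 0% = agonist challenge alone and 100% = reference antagonist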
CHO parental Ca = counter-screen: ATP calcium response change in parental CHO cells | 330,000 tested, 0.63% active | AID 463079 | parental CHO-K1, ATP-induced calcium, Fluo-8 fluorescence | inhibition, % at 5.6 µM;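 active = inhibition above that plate's mean sample inhibition plus 3 SD, cut at about 26% in these data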;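 note: 0% = ATP-challenged DMSO wells and 100% = DMSO wells without ATP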
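Assay system: untransfected parental CHO cell line. Also added: ATP agonist challenge. Dosing: one dose, 5.6 µM nominal. Measured by: Fluo-8 fluorescence. Read-out: % inhibition. Benchmarks: ATP wells versus no-ATP DMSO wells. Repeats: no replicates.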
TAAR1 antagonist = antagonists of human TAAR1; inhibition, % at 3 µM; Q96RJ0; 360,000 tested, 1.5% active; CHO RD-HGA16 TAAR1, Fluo-8 calcium fluorescence, antagonist; AID 624466;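 active = inhibition above a per-plate cutoff, the mean inhibition of test compounds on that plate plus 3 SD, cut at about 49% in these data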;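 note: 0% = DMSO plus EC80 beta-PEA response and 100% = DMSO alone without agonist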
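Test system – hTAAR1-expressing CHO RD-HGA16 cells, Gα16-coupled · Reagent – β-PEA at EC80 concentration, post-compound challenge · Compound dosing – 3 µM, single point · Timing – 140 s kinetic read after compound, 140 s after agonist · Detection – Fluo-8 intracellular calcium dye fluorescence, real-time kinetic reads · Control set – DMSO and EC80 PEA controls · Repeats – n of 1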
Starred values were filed as active, the others as inactive; nt = no result given.

SMILES	OX1R antag-1	TAAR1 agonist	OX1R antag-2	CHO parental Ca	TAAR1 antagonist
COc1ccc(NC(=O)CN(C)C(=O)CSCC(=O)Nc2ccc(C)cc2)cc1	-17.0	15.5	12.7	-12.5	-18.0
CCN(CC)C(=O)CSc1nnc(SC(C)C(=O)NC2CC2)s1 (stereo not given)	0.8	2.3	17.5	-5.2	2.4
Cc1ccc([N+](=O)[O-])cc1S(=O)(=O)Nc1cccc(S(=O)(=O)Nc2ccccc2C(=O)O)c1	13.4	0.1	-4.2	-2.6	-13.1
CC(=O)c1sc(NC(=O)c2cc(-c3ccccc3)nn2-c2ccccc2)nc1C	-5.1	-0.4	65.7*	-17.9	3.0
CCN(CC(=O)Nc1ccccc1OC)C(=O)c1ccc2[nH]c3c(c2c1)CC(C)CC3 (stereo not given)	-1.6	23.7	11.6	-17.9	55.7*
COc1ccc(CN2CC(=O)N3[C@H]4c5ccccc5OC[C@@H]4[C@H](c4ccccc4)[C@]3(C)C2=O)cc1	8.1	11.9	20.1	-37.5	27.7
CN(CC(=O)Nc1ccc(Cl)c(C(F)(F)F)c1)C(=O)C1CCCO1 (stereo not given)	8.8	16.1	8.6	-3.5	6.3
O=C(NCc1ccccc1)c1ccc(-c2ccccc2F)o1	-12.1	2.1	58.6*	4.2	-16.0
COc1ccc(CCNCc2ccc(OCc3ccccc3)cc2)cc1	-30.7	43.5*	9.2	-15.1	-9.2
Cc1ccc(C2=NS(=O)(=O)N(C)C(C(=O)NC3CCCC3)=C2)cc1	-12.7	4.0	17.4	-3.6	4.7
CCN(CC)C(=O)CSc1nc2ccc(NC(=O)CSc3nnc(COc4ccccc4C)n3C)cc2s1	-7.8	16.9	17.4	-18.0	55.5*
COc1ccc(C2=NOC(Cn3nc(C(=O)NCc4ccc(OC(F)(F)F)cc4)cc3-c3ccccc3)C2)cc1 (stereo not given)	-1.1	2.3	14.0	-9.7	23.9
Cc1ccc(SCc2c(C(=O)N/N=C/c3cccs3)nnn2-c2nonc2N)cc1	nt	8.0	nt	nt	62.1*
O=C(N/N=C/c1ccc2nccnc2c1)c1ccncc1	-4.5	1.2	55.0*	-6.9	-5.1
O=C(CNC(=O)c1ccccn1)N/N=C/c1ccccc1	-11.4	40.3*	25.4	-5.4	4.2
COc1ccc(S(=O)(=O)N(Cc2ccccc2)Cc2nc3ccccc3c(=O)[nH]2)cc1	-16.8	12.1	17.8	-25.7	30.1
COc1cc(CCC(C)=O)ccc1OC(=O)c1c(-c2c(F)cccc2Cl)noc1C	nt	0.8	nt	nt	31.9
O=C(NCc1ccccc1Cl)c1ccccc1CCc1ccccc1	23.3	4.5	50.4*	65.6*	38.9
Clc1ccc2c(N/N=C/c3ccc(Br)cc3)ccnc2c1	7.7	9.9	15.4	49.1*	11.6
CN(CCc1ccccc1)C(=O)c1ccc(NC(=O)Cc2cccc(NC(=O)C3CCN(C(=O)c4ccccc4)CC3)c2)cc1	nt	1.6	nt	nt	-2.2
CCN1/C(=C/C=C/c2oc3ccc4ccccc4c3[n+]2CC)Oc2ccc3ccccc3c21	75.9*	nt	14.1	64.3*	nt
COCCn1c(=S)[nH]c2cc(C(=O)NC3CCCCC3C)ccc2c1=O (stereo not given)	nt	1.2	nt	nt	-2.4
CCOC(=O)c1sc(NC(=O)c2ccc(C)o2)nc1C	18.5	1.9	54.3*	-20.0	-14.6
Cc1cc(NC(=O)c2cc(C(C)C)on2)nn1Cc1ccc(Cl)cc1	-18.1	0.4	18.1	-11.7	-13.5
COc1cccc(Nc2nc3ccccc3nc2NS(=O)(=O)c2cccs2)c1	-4.3	6.8	42.5*	7.7	18.9
SMILES	OX1R antag-1	TAAR1 agonist	OX1R antag-2	CHO parental Ca	TAAR1 antagonist
CCNC(=S)Nc1nc2c(cc1C(=O)OCC)CCCC2	-21.5	0.0	24.6	-8.2	-11.6
O=C1c2cc(Cl)ccc2-c2c(O)cc(Cl)cc21	nt	10.0	nt	nt	5.2
CCC(=O)N1Cc2cc(C(=O)Nc3nccs3)nc(-c3cccc(-c4ccccc4OC)c3)c2[C@H]1CCO	nt	14.2	nt	nt	56.8*
COc1cc(CN2CCN(Cc3ccc([N+](=O)[O-])cc3)CC2)c([N+](=O)[O-])cc1OC	-23.6	5.8	38.9	0.4	-1.8
COc1ccccc1-c1ncn(Cc2cccc(-c3ccccc3)c2)c1CC(C)C	nt	1.2	nt	nt	-4.5
N/C(=N\OC(=O)COc1ccc2ccccc2c1)c1ccccn1	-17.0	48.4*	41.4	-12.3	22.9
COc1cc(NC(=O)c2ccccc2-c2ccccc2)cc(OC)c1	-8.8	1.0	56.9*	-17.2	-13.9
CC[n+]1c(/C=C/C=C/N(C(C)=O)c2ccccc2)sc2ccccc21	-22.1	-4.6	36.4	-18.8	102.4*
COc1ccc(CC(NC(C)=O)C(=O)NC2CCN(c3c(Cc4ccccc4)c(C)nc4ncnn34)CC2)c(OC)c1 (stereo not given)	-2.8	1.6	6.5	-22.3	7.0
CCc1ccc(Cn2nnc(C(=O)Nc3cccc(C)c3)c2N)cc1	3.2	21.2	3.8	-9.2	21.2
Cn1c(N2CCN(C(c3ccccc3)c3ccccc3)CC2)nc2ccccc21	-55.8	1.1	24.9	-11.6	49.8*
CCCc1cc2c(OC)ccc(O)c2c(=O)n1C	nt	-2.1	nt	nt	-11.2
Cc1cccc(-c2ccc3[nH]c4c(c3c2)CCN2C[C@@H]([C@H](C)OC(=O)Nc3ccccc3C)[C@@H](N(C)C(=O)Nc3ccccc3C)C[C@@H]42)c1	nt	3.8	nt	nt	5.1
O=C(C[n+]1ccc(C(=O)c2ccccc2)cc1)Nc1ccc(C(F)(F)F)cc1	-18.6	0.3	42.1	-3.9	4.4
O=C(Cc1cccc2ccccc12)NNC(=O)c1ccc(Br)o1	13.8	4.2	50.7*	-13.7	0.3
CCCCNc1c(-c2ccc(-c3ccc(OC)cc3)c(OC)c2)nc2ccccn12	14.0	7.1	16.1	48.5	72.5*
COc1cc(NC(=O)CSc2nc(C3CC3)nc3ccccc23)cc(OC)c1	-21.2	-1.8	46.8*	-20.0	12.1
COc1ccccc1NC(=O)Nc1nc(CC(=O)Nc2ccc(OC)c(OC)c2)cs1	-27.2	12.8	20.1	-29.2	49.3*
CCn1c(Cc2cccc3ccccc23)nnc1SCC(=O)Nc1nccs1	22.7	3.8	70.8*	-4.5	7.3
CCOc1ccc(NC(=O)C2CCC(CNc3c(N4CCC(C)CC4)c(=O)c3=O)CC2)cc1 (stereo not given)	-10.6	1.6	6.6	-4.2	-17.0
C=CCC[C@H](Cc1ccc(F)cc1)C(=O)OC[C@@H](C)NC(=O)[C@@H](CC=C)CC(=O)N[C@H](CO)Cc1ccccc1	20.7	16.5	13.2	-0.6	51.4*
Cc1cc(C(=O)CSc2nc3ccccc3o2)c(C)n1CC1CCCO1 (stereo not given)	39.3*	13.0	64.3	32.0	32.6
O=C(COc1ccc(S(=O)(=O)N2CCOCC2)cc1)Nc1cccc([N+](=O)[O-])c1	-19.7	3.2	18.5	-7.3	3.0
COc1ccc(CCN(C)C2CCCN(S(=O)(=O)c3ccccc3F)C2)cc1OC (stereo not given)	nt	1.8	nt	nt	-21.9
Nc1nc(C(F)(F)F)cc(=O)n1N	0.0	7.8	31.7	-0.4	-16.1
COc1ccc(NC(=O)c2cc3c(Cl)nc4ccccc4c3s2)cc1OC	10.5	29.8	66.0*	-1.9	31.9
Cc1ccc(C2Cc3cc(O)c(O)cc3CN2)cc1 (stereo not given)	-2.6	5.8	31.8	-3.7	-8.2
